From ChEMBL document CHEMBL3091378, “Design, synthesis and biological evaluation of α-substituted isonipecotic acid benzothiazole analogues as potent bacterial type II topoisomerase inhibitors” (Bioorg Med Chem Lett, 2013)
In brackets after ≈: the same amount, converted by molar mass. Activity calls are given as the source filed them. The rule behind the calls is not given here.

Legend:
Streptococcus pyogenes = experiment: Antibacterial activity against Streptococcus pyogenes ATCC 51339 assessed as growth inhibition after 16 to 20 hrs by broth microdilution method; assay type: functional
How it was run: (§1)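 Broth microdilution susceptibility testing following the CLSI M7-A7 standard; MIC determined.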

[1] = Inhibition of Escherichia coli DNA gyrase ATPase subunit A2B2 after 60 mins by malachite green staining assay
How it was run: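 E. coli gyrase A2B2, 10 nM, with 0.08 mg/mL DNA in 35 mM Tris pH 7.5, 24 mM KCl, 2 mM MgCl2, 6.5% glycerol, 0.1 mg/mL BSA, 2 mM DTT, 5% DMSO. Started with 1 mM ATP, 30 °C for 60 min. Phosphate read with malachite green at 600 nm after 5 min. IC50 taken against no-compound and no-enzyme controls.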

[2] = Solubility of the compound in PBS at pH 7.4 after 24 hrs by turbidimetric analysis; assay type: physicochemical
How it was run: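 Doubling dilutions in DMSO diluted 20-fold into 100 mM PBS pH 7.4, equilibrated 24 h at room temperature, absorbance read at 620 nm. Value is the highest concentration with no measurable precipitate.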

Haemophilus influenzae = experiment: Antibacterial activity against Haemophilus influenzae ATCC 49247 assessed as growth inhibition after 16 to 20 hrs by broth microdilution method; assay type: functional; how it was run: as §1
Staphylococcus aureus [3] = experiment: Antibacterial activity against Staphylococcus aureus ATCC 29213 assessed as growth inhibition after 16 to 20 hrs by broth microdilution method; assay type: functional; how it was run: as §1
Enterococcus faecalis = experiment: Antibacterial activity against Enterococcus faecalis ATCC 29212 assessed as growth inhibition after 16 to 20 hrs by broth microdilution method; assay type: functional; how it was run: as §1
[4] = Intrinsic clearance in mouse liver microsomes at 10 uM by LC-MS analysis; assay type: ADME, Microsome; details: read-out: CLH
How it was run: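 Compound at 10 μM, duplicate, 0.1% DMSO, with mouse liver microsomes at 1 mg/mL protein. Started with 1 mM NADPH and stopped at 0, 10, 30 and 60 min. Acetonitrile extracts analysed by LCMS. T1/2 taken from the slope of peak area over time, then converted to intrinsic clearance.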

[5] = Clearance in rat at 3 mg/kg, iv; assay type: ADME, organism-based; design: dose 3 mg/kg, route intravenous; details: in vivo
How it was run: (§2)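 Single 3 mg/kg dose given as an IV bolus by tail vein or by oral gavage, dose volume 5 mL/kg. Rats were bled by jugular vein catheter. Anaesthetised mice were bled from the retro-orbital plexus. Plasma was extracted into methanol and drug measured by LC/MS/MS. Cmax (oral), AUC and clearance (IV) and bioavailability were calculated from plasma concentrations.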

[6] = Clearance in mouse at 3 mg/kg, iv; assay type: ADME, organism-based; design: dose 3 mg/kg, route intravenous; details: in vivo; how it was run: as §2
[7] = Oral bioavailability in mouse at 3 mg/kg; assay type: ADME, organism-based; details: in vivo; how it was run: as §2
[8] = AUC in mouse at 3 mg/kg, iv; assay type: ADME, organism-based; design: dose 3 mg/kg, route intravenous; details: plasma; how it was run: as §2
[9] = AUC in rat at 3 mg/kg, iv; assay type: ADME, organism-based; design: dose 3 mg/kg, route intravenous; details: plasma; how it was run: as §2
DNA gyrase = DNA gyrase (Staphylococcus aureus, UniProt P0A0K8+P20831); experiment: Inhibition of Staphylococcus aureus DNA gyrase ATPase subunit GyrA2/GyrB2 after 60 mins by malachite green staining assay; assay type: protein-complex assay
How it was run: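 S. aureus gyrase A2B2, 10 nM, with 0.08 mg/mL DNA in 40 mM HEPES pH 7.6, 10 mM Mg acetate, 0.5 M K glutamate, 0.01 mg/mL BSA, 2 mM DTT, 5% DMSO. Reaction started with 1 mM ATP and run 60 min at 30 °C. Malachite green absorbance read at 600 nm. IC50 derived using no-compound and no-enzyme controls.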

[10] = Cmax in rat at 3 mg/kg, po; assay type: ADME, organism-based; design: dose 3 mg/kg, route oral; details: in vivo; how it was run: as §2
[11] = Oral bioavailability in rat at 3 mg/kg; assay type: ADME, organism-based; details: in vivo; how it was run: as §2
[12] = Cmax in mouse at 3 mg/kg, po; assay type: ADME, organism-based; design: dose 3 mg/kg, route oral; details: in vivo; how it was run: as §2
[13] = Plasma protein binding in rat; assay type: ADME, cell-free; details: read-out: PPB (converted)
Staphylococcus aureus [14] = experiment: Antibacterial activity against Staphylococcus aureus ATCC 29213 assessed as spontaneous mutant measuring frequency of resistance at 4 to 8 fold MIC relative to control; assay type: functional, organism-based
Topoisomerase IV = Topoisomerase IV (Staphylococcus aureus, UniProt P0C1S7+P0C1U9); experiment: Inhibition of Staphylococcus aureus DNA topoisomerase 4 subunit ParC2/ParE2 after 60 mins by malachite green staining assay; assay type: protein-complex assay
How it was run: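 S. aureus topo IV C2E2, 25 nM, with 0.01 mg/mL DNA in 50 mM Tris-HCl pH 7.5, 5 mM MgCl2, 0.35 M K glutamate, 0.05 mg/mL BSA, 5 mM DTT, 1% DMSO. ATP added at 1 mM to start, then 30 °C for 60 min. Malachite green read at 600 nm. IC50 calculated relative to no-compound and no-enzyme controls.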

| SMILES | MIC (Streptococcus pyogenes) [µg/mL] | IC50 [1] [µg/mL] | solubility kinetic at 24 h [2] [µg/mL] | MIC (Haemophilus influenzae) [µg/mL] | MIC (Staphylococcus aureus [3]) [µg/mL] | MIC (Enterococcus faecalis) [µg/mL] | CLint scaled at 10 µM [4] [mL/min/kg] | clearance [5] [mL/min/kg] | clearance [6] [mL/min/kg] | bioavailability [7] [%] | AUC [8] [ng·h/mL] | AUC [9] [ng·h/mL] | IC50 (DNA gyrase) [nM] | Cmax [10] [ng/mL] | bioavailability [11] [%] | Cmax [12] [ng/mL] | fraction unbound [13] | Activity (Staphylococcus aureus [14]) | IC50 (Topoisomerase IV) [nM] |
| --- | --- | --- | --- | --- | --- | --- | --- | --- | --- | --- | --- | --- | --- | --- | --- | --- | --- | --- | --- |
| CCNC(=O)Nc1nc2cc(-c3cnc(N4CCC(N)(C(=O)O)CC4)nc3)cc(-c3ccccn3)c2s1 | 4 (≈ 7.71 µM) | 0.025 (≈ 0.0482 µM) | 25 (≈ 48.2 µM) | > 16 | > 16 | > 16 |  |  |  |  |  |  |  |  |  |  |  |  |  |
| CCNC(=O)Nc1nc2cc(-c3cnc(N4CCC(C)(C(=O)O)C4)nc3)cc(-c3ccccn3)c2s1 (stereo unspecified) | 0.5 (≈ 0.993 µM) |  | > 800 | 4 (≈ 7.94 µM) | 2 (≈ 3.97 µM) |  |  |  |  |  |  |  | 79.4 |  |  |  |  |  |  |
| CCNC(=O)Nc1nc2cc(-c3cnc(N4CCC(C(=O)O)CC4)nc3)cc(-c3ccccn3)c2s1 | 0.03 (≈ 0.0596 µM) |  | > 800 | 2 (≈ 3.97 µM) | 0.12 (≈ 0.238 µM) | 0.015 (≈ 0.0298 µM) | < 5.8 |  | 55 | 8 | 900 |  | 19.9 |  |  | 70 | 0.007 | inactive | 23.8 |
| CCNC(=O)Nc1nc2cc(-c3cnc(N4CCC(C)(C(=O)O)CC4)nc3)cc(-c3ccccn3)c2s1 | 0.06 (≈ 0.116 µM) |  | > 800 | 2 (≈ 3.86 µM) | 0.12 (≈ 0.232 µM) | 0.015 (≈ 0.029 µM) | < 5.8 | 2.8 |  |  |  |  | 15.5 | 1800 |  |  | 0.007 | inactive | 15.5 |
| CCNC(=O)Nc1nc2cc(-c3cnc(N4CCC(C(=O)O)(c5ccccc5)CC4)nc3)cc(-c3ccccn3)c2s1 | 0.5 (≈ 0.863 µM) | 0.013 (≈ 0.0224 µM) | 12.5 (≈ 21.6 µM) | > 16 | 0.5 (≈ 0.863 µM) | 0.06 (≈ 0.104 µM) | < 5.8 |  |  |  |  |  |  |  |  |  |  |  |  |

Now from value to molecule, other results behind:

| MIC (Streptococcus pyogenes) [µg/mL] | IC50 [1] [µg/mL] | solubility kinetic at 24 h [2] [µg/mL] | MIC (Haemophilus influenzae) [µg/mL] | MIC (Staphylococcus aureus [3]) [µg/mL] | MIC (Enterococcus faecalis) [µg/mL] | CLint scaled at 10 µM [4] [mL/min/kg] | clearance [5] [mL/min/kg] | clearance [6] [mL/min/kg] | bioavailability [7] [%] | AUC [8] [ng·h/mL] | AUC [9] [ng·h/mL] | IC50 (DNA gyrase) [nM] | Cmax [10] [ng/mL] | bioavailability [11] [%] | Cmax [12] [ng/mL] | SMILES | fraction unbound [13] | Activity (Staphylococcus aureus [14]) | IC50 (Topoisomerase IV) [nM] |
| --- | --- | --- | --- | --- | --- | --- | --- | --- | --- | --- | --- | --- | --- | --- | --- | --- | --- | --- | --- |
| 0.12 (≈ 0.232 µM) |  | > 800 | 2 (≈ 3.87 µM) | 0.12 (≈ 0.232 µM) | 0.03 (≈ 0.0581 µM) | < 5.8 | 7.6 | 6.5 | 33 | 7600 | 6600 | 23.2 | 600 | 31 | 1700 | CCNC(=O)Nc1nc2cc(-c3ccc(N4CCC(C)(C(=O)O)CC4)nc3)cc(-c3ccccn3)c2s1 |  |  |  |
| 0.06 (≈ 0.113 µM) |  | > 800 | 4 (≈ 7.52 µM) | 0.06 (≈ 0.113 µM) | 0.015 (≈ 0.0282 µM) | < 5.8 | 1.5 | 3.5 | 87 | 14300 | 27700 | 22.6 | 3500 | 80 | 6100 | CCNC(=O)Nc1nc2cc(-c3cnc(N4CCC(CC)(C(=O)O)CC4)nc3)cc(-c3ccccn3)c2s1 |  |  |  |
| 0.06 (≈ 0.116 µM) |  | > 800 | 4 (≈ 7.74 µM) | 1 (≈ 1.94 µM) | 0.06 (≈ 0.116 µM) |  |  |  |  |  |  | 29 |  |  |  | CCNC(=O)Nc1nc2cc(-c3cncc(N4CCC(C)(C(=O)O)CC4)c3)cc(-c3ccccn3)c2s1 |  |  |  |
| 0.12 (≈ 0.231 µM) | 0.003 (≈ 0.00577 µM) | 100 (≈ 192 µM) | 8 (≈ 15.4 µM) | 8 (≈ 15.4 µM) | 0.5 (≈ 0.962 µM) |  |  |  |  |  |  |  |  |  |  | CCNC(=O)Nc1nc2cc(-c3cnc(N4CCC(O)(C(=O)O)CC4)nc3)cc(-c3ccccn3)c2s1 |  |  |  |
